The record followed here is ChEMBL document CHEMBL1821688, “Synthesis and biological evaluation of (±)-3-(2-(2-fluorobenzyloxy) naphthalen-6-yl)-2-aminopropanoic acid derivatives as novel PTP1B inhibitors” (Eur J Med Chem, 2011).

The target of assay [1] is T1, Tyrosine-protein phosphatase non-receptor type 1 (Homo sapiens, UniProt P18031).
T1 sequence (P18031 whole entry): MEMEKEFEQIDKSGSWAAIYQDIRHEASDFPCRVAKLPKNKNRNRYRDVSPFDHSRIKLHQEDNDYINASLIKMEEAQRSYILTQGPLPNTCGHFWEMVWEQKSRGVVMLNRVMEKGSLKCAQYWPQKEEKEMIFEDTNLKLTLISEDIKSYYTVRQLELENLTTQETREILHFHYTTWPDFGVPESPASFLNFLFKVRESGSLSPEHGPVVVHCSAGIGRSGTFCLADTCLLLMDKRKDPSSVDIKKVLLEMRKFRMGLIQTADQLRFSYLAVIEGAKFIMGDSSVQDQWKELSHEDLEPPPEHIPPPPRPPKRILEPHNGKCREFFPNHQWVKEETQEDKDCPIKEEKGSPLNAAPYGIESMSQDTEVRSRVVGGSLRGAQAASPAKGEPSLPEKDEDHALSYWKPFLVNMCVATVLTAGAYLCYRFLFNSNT
As to the kind of experiment: Inhibition of PTP1B using p-nitrophenyl phosphate as substrate. The gist of the method:
(§1)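 IC50 values were obtained by regression analysis and reported as mean ± SD of three replicate determinations.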

Assay [2] in a line: Selectivity ratio of IC50 for TCPTP to IC50 for PTP1B.
The target of assay [3] is T2, Tyrosine-protein phosphatase non-receptor type 2 (Homo sapiens, UniProt P17706).
T2 sequence (P17706 whole entry): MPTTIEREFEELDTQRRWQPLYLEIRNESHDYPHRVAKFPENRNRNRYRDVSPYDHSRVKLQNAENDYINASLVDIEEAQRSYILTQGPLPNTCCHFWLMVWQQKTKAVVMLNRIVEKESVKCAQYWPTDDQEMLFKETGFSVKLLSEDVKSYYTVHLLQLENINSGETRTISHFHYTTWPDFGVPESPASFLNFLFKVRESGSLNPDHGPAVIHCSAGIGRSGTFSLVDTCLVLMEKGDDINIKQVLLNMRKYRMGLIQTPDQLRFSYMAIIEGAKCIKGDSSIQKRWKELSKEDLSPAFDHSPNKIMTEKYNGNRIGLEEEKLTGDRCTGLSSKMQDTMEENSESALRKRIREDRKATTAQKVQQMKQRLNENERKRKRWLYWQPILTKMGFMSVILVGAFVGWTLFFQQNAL
Briefly: Inhibition of TCPTP. Summed up: as §1

The target of assay [4] is T3, M-phase inducer phosphatase 2 (Homo sapiens, UniProt P30305).
T3 sequence (P30305 whole entry): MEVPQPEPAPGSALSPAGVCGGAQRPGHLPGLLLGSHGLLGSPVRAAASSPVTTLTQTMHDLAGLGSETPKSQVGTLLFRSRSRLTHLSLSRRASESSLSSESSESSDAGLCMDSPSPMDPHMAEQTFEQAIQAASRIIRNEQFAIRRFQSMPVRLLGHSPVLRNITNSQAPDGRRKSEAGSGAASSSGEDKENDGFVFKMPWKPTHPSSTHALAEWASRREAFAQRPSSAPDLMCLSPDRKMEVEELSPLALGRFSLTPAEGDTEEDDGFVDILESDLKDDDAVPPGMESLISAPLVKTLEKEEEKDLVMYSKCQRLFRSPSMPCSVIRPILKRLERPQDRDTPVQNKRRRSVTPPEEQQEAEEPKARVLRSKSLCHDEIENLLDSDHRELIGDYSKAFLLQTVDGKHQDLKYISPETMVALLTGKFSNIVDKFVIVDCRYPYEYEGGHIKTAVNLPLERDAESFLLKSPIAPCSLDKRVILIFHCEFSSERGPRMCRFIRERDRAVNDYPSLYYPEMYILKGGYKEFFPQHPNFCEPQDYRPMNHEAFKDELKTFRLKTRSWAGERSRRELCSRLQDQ
As to the kind of experiment: Inhibition of human recombinant CDC25B. The gist of the method: as §1

The target of assay [5] is T4, Tyrosine-protein phosphatase non-receptor type 6 (Homo sapiens, UniProt P29350). Briefly: Inhibition of human recombinant SHP1 in Tris buffer of pH 8 at 20 ug/mL.
For assay [6], the target named is Receptor-type tyrosine-protein phosphatase alpha (Homo sapiens) (UniProt P18433). Briefly: Inhibition of human recombinant PTPalpha at 20 ug/mL.
Assay [7] concerns the target Receptor-type tyrosine-protein phosphatase F (Homo sapiens) (UniProt P10586). As to the kind of experiment: Inhibition of human recombinant LAR at 20 ug/mL.
The target in assay [8] is T4, Tyrosine-protein phosphatase non-receptor type 6. As to the kind of experiment: Inhibition of human recombinant SHP1 in Tris buffer at pH 8 using OMPF as substrate. Summed up:
as §1

Activity calls are given as the source filed them. The calls are words filed in the database; no cut-off is given here.

T4 sequence (P29350 whole entry): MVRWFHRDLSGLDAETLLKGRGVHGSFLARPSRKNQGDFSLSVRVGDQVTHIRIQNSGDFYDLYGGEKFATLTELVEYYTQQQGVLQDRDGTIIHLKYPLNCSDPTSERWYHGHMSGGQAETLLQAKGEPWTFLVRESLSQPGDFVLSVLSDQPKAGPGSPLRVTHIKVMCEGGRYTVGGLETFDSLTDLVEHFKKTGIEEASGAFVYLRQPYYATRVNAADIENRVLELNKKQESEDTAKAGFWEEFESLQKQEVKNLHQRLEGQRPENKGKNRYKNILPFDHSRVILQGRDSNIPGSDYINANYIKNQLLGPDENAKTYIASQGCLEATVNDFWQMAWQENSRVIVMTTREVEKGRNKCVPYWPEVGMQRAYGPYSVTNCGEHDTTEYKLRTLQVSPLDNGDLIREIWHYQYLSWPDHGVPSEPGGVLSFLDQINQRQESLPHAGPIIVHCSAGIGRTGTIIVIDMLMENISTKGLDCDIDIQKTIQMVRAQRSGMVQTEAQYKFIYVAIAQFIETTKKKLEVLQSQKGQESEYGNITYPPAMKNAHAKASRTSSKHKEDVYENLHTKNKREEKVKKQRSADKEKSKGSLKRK
Chain of Receptor-type tyrosine-protein phosphatase F (Homo sapiens) (P10586 whole entry): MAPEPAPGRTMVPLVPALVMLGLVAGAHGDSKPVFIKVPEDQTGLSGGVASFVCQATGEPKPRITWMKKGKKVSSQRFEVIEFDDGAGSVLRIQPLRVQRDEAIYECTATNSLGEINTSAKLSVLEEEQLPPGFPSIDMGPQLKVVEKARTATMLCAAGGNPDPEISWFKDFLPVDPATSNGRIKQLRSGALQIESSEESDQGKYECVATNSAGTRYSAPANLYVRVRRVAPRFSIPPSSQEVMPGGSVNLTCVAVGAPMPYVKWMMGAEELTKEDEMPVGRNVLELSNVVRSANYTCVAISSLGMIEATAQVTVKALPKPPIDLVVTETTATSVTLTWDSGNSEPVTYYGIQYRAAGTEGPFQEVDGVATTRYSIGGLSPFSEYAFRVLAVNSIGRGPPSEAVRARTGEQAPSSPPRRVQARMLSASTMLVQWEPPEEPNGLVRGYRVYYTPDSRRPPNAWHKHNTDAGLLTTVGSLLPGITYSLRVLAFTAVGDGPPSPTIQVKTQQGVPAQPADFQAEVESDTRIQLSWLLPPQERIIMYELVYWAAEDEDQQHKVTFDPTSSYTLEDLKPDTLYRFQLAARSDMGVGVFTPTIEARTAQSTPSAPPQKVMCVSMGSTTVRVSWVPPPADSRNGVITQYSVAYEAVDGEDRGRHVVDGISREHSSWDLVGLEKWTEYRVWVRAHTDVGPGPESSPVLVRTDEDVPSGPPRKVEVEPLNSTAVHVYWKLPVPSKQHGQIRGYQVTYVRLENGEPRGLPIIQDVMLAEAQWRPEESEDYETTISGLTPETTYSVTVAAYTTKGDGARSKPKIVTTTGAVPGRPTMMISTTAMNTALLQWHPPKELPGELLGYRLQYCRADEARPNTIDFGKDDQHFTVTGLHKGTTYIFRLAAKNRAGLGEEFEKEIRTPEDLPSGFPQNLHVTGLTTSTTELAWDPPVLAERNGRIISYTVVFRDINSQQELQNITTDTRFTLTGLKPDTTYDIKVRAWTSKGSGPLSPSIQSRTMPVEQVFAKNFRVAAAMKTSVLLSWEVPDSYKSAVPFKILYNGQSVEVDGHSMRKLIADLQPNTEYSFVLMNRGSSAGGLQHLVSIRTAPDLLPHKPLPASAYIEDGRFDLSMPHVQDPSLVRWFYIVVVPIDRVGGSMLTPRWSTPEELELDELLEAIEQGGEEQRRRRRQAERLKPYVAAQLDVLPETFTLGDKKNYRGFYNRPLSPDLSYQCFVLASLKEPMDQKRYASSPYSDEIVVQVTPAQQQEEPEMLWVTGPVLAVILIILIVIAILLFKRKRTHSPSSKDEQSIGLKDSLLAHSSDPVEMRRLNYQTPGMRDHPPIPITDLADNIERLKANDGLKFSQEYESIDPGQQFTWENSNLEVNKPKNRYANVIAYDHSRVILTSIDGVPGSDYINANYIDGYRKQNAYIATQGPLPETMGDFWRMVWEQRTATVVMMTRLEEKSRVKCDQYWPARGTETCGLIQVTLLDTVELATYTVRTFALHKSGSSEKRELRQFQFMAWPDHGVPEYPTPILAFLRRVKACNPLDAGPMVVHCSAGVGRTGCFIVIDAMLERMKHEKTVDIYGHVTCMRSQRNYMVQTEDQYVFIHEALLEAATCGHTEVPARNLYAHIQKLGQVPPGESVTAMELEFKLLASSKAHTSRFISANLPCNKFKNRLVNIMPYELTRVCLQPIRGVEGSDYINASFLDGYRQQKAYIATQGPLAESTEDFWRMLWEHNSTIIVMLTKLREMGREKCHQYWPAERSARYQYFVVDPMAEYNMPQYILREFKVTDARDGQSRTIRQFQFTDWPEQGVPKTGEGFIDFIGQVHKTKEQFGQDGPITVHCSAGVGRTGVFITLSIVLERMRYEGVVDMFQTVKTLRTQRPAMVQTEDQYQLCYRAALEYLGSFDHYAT
Chain of Receptor-type tyrosine-protein phosphatase alpha (Homo sapiens) (P18433 20-802 limits assumed): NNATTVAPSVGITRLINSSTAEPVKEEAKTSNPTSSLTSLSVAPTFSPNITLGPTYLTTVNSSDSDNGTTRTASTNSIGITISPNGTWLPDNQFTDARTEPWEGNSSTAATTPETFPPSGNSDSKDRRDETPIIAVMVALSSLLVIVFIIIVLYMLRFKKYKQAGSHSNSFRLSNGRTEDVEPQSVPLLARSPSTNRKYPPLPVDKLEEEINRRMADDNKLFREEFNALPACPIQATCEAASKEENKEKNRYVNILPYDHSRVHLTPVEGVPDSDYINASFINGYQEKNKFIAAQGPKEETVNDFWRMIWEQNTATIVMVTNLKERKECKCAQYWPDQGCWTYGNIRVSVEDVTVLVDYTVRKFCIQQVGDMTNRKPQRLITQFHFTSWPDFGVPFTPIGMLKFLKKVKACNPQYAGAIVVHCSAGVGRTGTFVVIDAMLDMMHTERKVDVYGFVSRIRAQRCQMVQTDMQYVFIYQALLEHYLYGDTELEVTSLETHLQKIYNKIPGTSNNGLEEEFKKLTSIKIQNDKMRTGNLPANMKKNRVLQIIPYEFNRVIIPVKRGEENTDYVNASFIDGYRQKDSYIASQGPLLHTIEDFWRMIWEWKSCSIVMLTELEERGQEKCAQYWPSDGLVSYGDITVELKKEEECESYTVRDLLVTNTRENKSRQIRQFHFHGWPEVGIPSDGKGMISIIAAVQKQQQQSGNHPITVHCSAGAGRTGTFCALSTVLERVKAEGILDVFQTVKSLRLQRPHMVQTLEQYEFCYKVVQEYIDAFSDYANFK

Take `O=C(NC(Cc1ccc2cc(O)ccc2c1)C(=O)O)c1ccccc1` (racemic): the IC50 (in general, the concentration at which inhibition is half-maximal) in assay [1] is greater than 300 µM. The Ratio IC50 in assay [2] turned out to be 1.

In the case of `O=C(NC(Cc1ccc2cc(OCc3ccccc3F)ccc2c1)C(=O)O)c1ccccc1` (racemic), the concentration for half-maximal inhibition (IC50) worked out at 6.55 µM in assay [1], 9.43 µM in assay [3] and 19.4 µM in assay [4]. The inhibition result in assay [5], in assay [6] and in assay [7] was “inactive” throughout. The Ratio IC50 in assay [2] came out at 1.

For the molecule `COc1ccc(COc2ccc3cc(CC(NC(=O)c4ccccc4)C(=O)O)ccc3c2)cc1` (racemic), in assay [1], 14.3 µM corresponded to half-maximal inhibition (IC50). Further, in assay [2], the Ratio IC50 was found to be 1.

`O=C(NC(Cc1ccc2cc(OCc3ccc(Cl)cc3)ccc2c1)C(=O)O)c1ccccc1` (racemic) gave a half-inhibitory concentration (IC50) in assay [1] of 21.7 µM. Also, the Ratio IC50 in assay [2] turned out to be 1.

As for `CC(C)(C)OC(=O)NC(Cc1ccc2cc(O)ccc2c1)C(=O)O` (racemic), in assay [1], the 50% inhibitory concentration (IC50) is greater than 300 µM. Further, the Ratio IC50 in assay [2] was 1.

Consider `CC(C)(C)OC(=O)NC(Cc1ccc2cc(OCc3ccccc3F)ccc2c1)C(=O)O` (racemic), for which, in assay [1], half-maximal inhibition (IC50) required 11.1 µM. Moreover, in assay [2], the Ratio IC50 amounted to 1.

Turning to `NC(Cc1ccc2cc(OCc3ccccc3F)ccc2c1)C(=O)O` (racemic), the half-maximal inhibitory concentration (IC50) in assay [1] stood at 24.7 µM. Also, in assay [2], the Ratio IC50 was found to be 1.

With `O=C(Cc1ccc(Cl)cc1)NC(Cc1ccc2cc(OCc3ccccc3F)ccc2c1)C(=O)O` (racemic), the IC50 in assay [1] is 7.91 µM; in assay [3] it was 12.9 µM; in assay [4] it was 8.44 µM; in assay [8], 15.6 µM. Moreover, the inhibition entry in assay [6] and in assay [7] was “inactive” in each case. The Ratio IC50 in assay [2] amounted to 1.

On to `O=C(COc1ccc(Cl)cc1)NC(Cc1ccc2cc(OCc3ccccc3F)ccc2c1)C(=O)O` (racemic), for which the half-maximal inhibitory concentration (IC50) in assay [1] was 10.8 µM; in assay [3], 17.5 µM; in assay [4] it was 13.7 µM. The inhibition result in assay [5], in assay [6] and in assay [7] was “inactive” in each case. Further, in assay [2], the Ratio IC50 came to 1.

Regarding `O=C(CCc1ccccc1)NC(Cc1ccc2cc(OCc3ccccc3F)ccc2c1)C(=O)O` (racemic), the results for the IC50 in assay [1], in assay [3] and in assay [4] were 11.4 µM, 27.3 µM and 15.2 µM, respectively. Besides, the inhibition result in assay [5], in assay [6] and in assay [7] was “inactive” throughout.

Regarding `O=C(/C=C/c1ccccc1)NC(Cc1ccc2cc(OCc3ccccc3F)ccc2c1)C(=O)O` (racemic), the 50% inhibitory concentration (IC50) in assay [1] worked out at 8.88 µM; in assay [3], 18.9 µM; in assay [4], 14.7 µM. In addition, the inhibition entry in assay [5], in assay [6] and in assay [7] was “inactive” in each case.

On to `O=C(/C=C/c1ccccc1F)NC(Cc1ccc2cc(OCc3ccccc3F)ccc2c1)C(=O)O` (racemic), for which the IC50 in assay [1] was found to be 2.49 µM; in assay [3], 3.02 µM; in assay [4], 4.58 µM; in assay [8], 9.84 µM. The inhibition result in assay [6] and in assay [7] was “inactive” throughout. In assay [2], the Ratio IC50 came to 1.

For `O=C(/C=C/c1cccc(F)c1)NC(Cc1ccc2cc(OCc3ccccc3F)ccc2c1)C(=O)O` (racemic), the IC50 is 2.79 µM in assay [1], 6.08 µM in assay [3], 5.13 µM in assay [4] and 26.5 µM in assay [8]. The inhibition entry in assay [6] and in assay [7] was “inactive” in each case. Besides, the Ratio IC50 in assay [2] is 1.

Regarding `O=C(/C=C/c1ccc(F)cc1)NC(Cc1ccc2cc(OCc3ccccc3F)ccc2c1)C(=O)O` (racemic), the IC50 in assay [1] is 3.38 µM; in assay [3], 5.96 µM; in assay [4], 6.6 µM; in assay [8] it was 18.5 µM. The inhibition result in assay [6] and in assay [7] was “inactive” each time. Also, in assay [2], the Ratio IC50 stood at 1.

For `O=C(/C=C/c1cccc(Cl)c1)NC(Cc1ccc2cc(OCc3ccccc3F)ccc2c1)C(=O)O` (racemic), the IC50 in assay [1] came to 4 µM; in assay [3], 7.24 µM; in assay [4], 5.35 µM; in assay [8] it was 13.2 µM. Further, the inhibition result in assay [6] and in assay [7] was “inactive” in each case. In assay [2], the Ratio IC50 came out at 1.

Regarding `O=C(/C=C/c1ccc(Cl)cc1)NC(Cc1ccc2cc(OCc3ccccc3F)ccc2c1)C(=O)O` (racemic), the 50% inhibitory concentration (IC50) in assay [1] is 2.59 µM; in assay [3], 4.33 µM; in assay [4] it was 2.63 µM; in assay [8] it was 16.3 µM. The inhibition entry in assay [6] and in assay [7] was “inactive” in each case. Besides, the Ratio IC50 in assay [2] worked out at 1.

Consider `O=C(/C=C/c1ccccc1Br)NC(Cc1ccc2cc(OCc3ccccc3F)ccc2c1)C(=O)O` (racemic), for which the IC50 in assay [1] came out at 1.77 µM; in assay [3] it was 4.66 µM; in assay [4], 2.89 µM; in assay [8] it was 11 µM. Also, the inhibition entry in assay [6] and in assay [7] was “inactive” each time. Moreover, the Ratio IC50 in assay [2] was 1.

As to `O=C(/C=C/c1ccc(Br)cc1)NC(Cc1ccc2cc(OCc3ccccc3F)ccc2c1)C(=O)O` (racemic), the IC50 amounted to 1.57 µM in assay [1], 3.67 µM in assay [3], 2.49 µM in assay [4] and 13 µM in assay [8]. In addition, the inhibition result in assay [6] and in assay [7] was “inactive” each time. In addition, the Ratio IC50 in assay [2] was found to be 1.

For `O=C(/C=C/c1ccc(Cl)cc1Cl)NC(Cc1ccc2cc(OCc3ccccc3F)ccc2c1)C(=O)O` (racemic), the IC50 in assay [1] amounted to 4.22 µM; in assay [3], 6.11 µM; in assay [4] it was 8.93 µM; in assay [8], 12.5 µM. Moreover, the inhibition entry in assay [6] and in assay [7] was “inactive” each time. Besides, in assay [2], the Ratio IC50 stood at 1.

For the molecule `O=C(/C=C/c1ccc(Cl)c(Cl)c1)NC(Cc1ccc2cc(OCc3ccccc3F)ccc2c1)C(=O)O` (racemic), the half-inhibitory concentration (IC50) in assay [1] worked out at 4.71 µM; in assay [3], 15.3 µM; in assay [4], 5.63 µM; in assay [8], 10.7 µM. The inhibition entry in assay [6] and in assay [7] was “inactive” each time.

Regarding `COc1cccc(/C=C/C(=O)NC(Cc2ccc3cc(OCc4ccccc4F)ccc3c2)C(=O)O)c1` (racemic), the IC50 in assay [1] worked out at 8.15 µM; in assay [3], 15.2 µM; in assay [4], 10.7 µM; in assay [8], 16.4 µM. The inhibition result in assay [6] and in assay [7] was “inactive” in each case. Further, in assay [2], the Ratio IC50 was 1.

Consider `COc1ccc(/C=C/C(=O)NC(Cc2ccc3cc(OCc4ccccc4F)ccc3c2)C(=O)O)cc1` (racemic), for which the figures for the 50% inhibitory concentration (IC50) in assay [1], in assay [3] and in assay [4] were 5.9 µM, 9.21 µM and 14 µM, respectively. Also, the inhibition entry in assay [5], in assay [6] and in assay [7] was “inactive” each time. For the same molecule, the Ratio IC50 in assay [2] is 1.

Molecule `C[C@H]1[C@H](C)CC[C@]2(C(=O)O)CC[C@]3(C)C(=CC[C@@H]4[C@@]5(C)CC[C@H](O)C(C)(C)[C@@H]5CC[C@]43C)[C@H]12` [URSOLIC ACID] returned an IC50 in assay [3] of 6.7 µM.
